Experimental data taken from ChEMBL document CHEMBL5550188, “Detection of a Mitochondrial Fragmentation and Integrated Stress Response Using the Cell Painting Assay” (2024).
Calls of active or inactive are those of the source. The calls are words filed in the database; no cut-off is given here.

Experiments:
U2OS [1] = assay: Effect on HIF1 signaling in human U2OS cells incubated for 24 hrs by pathway over-representation analysis; assay type: functional, cell-based
In short: (§1)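 U-2OS seeded at 1 × 10⁶ cells in T75 flasks, treated next day for 24 h at 37 °C versus DMSO. Cells were lysed by freeze–thaw, reduced with TCEP at 55 °C, alkylated with iodoacetamide, acetone-precipitated and trypsin-digested. Peptides were TMT-labelled, split into 10 fractions by high-pH C18, then run on nanoHPLC-MS/MS (orbitrap). Biological triplicates, with pathway over-representation analysis.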

U2OS [2] = assay: Induction of oxidative stress in human U2OS cells assessed as increase in mitochondrial superoxide level at 10 uM incubated for 1 hr by MitoSox Red staining based analysis; assay type: functional, cell-based
In short: (§2)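 U-2OS at 15,000/well were preloaded 30 min with 5 μM MitoSOX Red plus Hoechst in plain DMEM. They were then treated 60 min in complete DMEM, fixed in 0.5% paraformaldehyde, and imaged at 10×. Integrated MitoSOX intensity per cell was normalized to DMSO (0%) and 10 μM CDNB (100%). Mean ± SD, n = 3.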

U2OS [3] = assay: Induction of mitochondrial fragmentation in human U2OS cells assessed as puncta-like staining at 10 uM incubated for 20 hrs by Mito Tracker Deep Red dye based CPA assay; assay type: functional, cell-based
In short: (§3)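 Cell Painting: U-2OS were seeded at 1600 cells/well, then dosed 4 h later for 20 h at 37 °C against a matched-% DMSO control. Live cells were stained 30 min with 100 nM MitoTracker Deep Red, then fixed in 3.7% formaldehyde and permeabilized with 0.1% Triton X-100. They were co-stained with phalloidin, concanavalin A, Hoechst, WGA and SYTO 14. Imaging was high-content, run as triplicate plates; features are Z-scores versus DMSO median/MAD.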

U2OS [4] = assay: Effect on glycolysis in human U2OS cells assessed as increase in ECAR level at 10 to 30 uM of acute treatment by Seahorse analysis; assay type: functional, cell-based; settings: dose 10-30 µM
In short: (§4)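 Seahorse XFp Mito Stress Test on U-2OS, 2 × 10⁵ cells per well, seeded overnight. Assay medium was pH 7.4 DMEM with 2 mM GlutaMAX, 1 mM pyruvate and 25 mM glucose. For acute runs, compound was injected after 5 baseline reads, then 10 reads. Otherwise cells were pretreated 24 h. Then oligomycin A, FCCP and rotenone/antimycin A were added. OCR/ECAR were background-subtracted and normalized to the last baseline (100%). Mean ± SD, n = 3.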

U2OS [5] = assay: Effect on mitochondrial dysfunction in human U2OS cells at 30 uM incubated for 24 hrs by pathway over-representation analysis; assay type: functional, cell-based; in short: as §1
U2OS [6] = assay: Inhibition of cell confluence in human U2OS cells at 10 to 50 uM measured after 48 hrs by PI/caspase-3/7 Green dye based analysis; assay type: functional; settings: dose 10-50 µM
In short: (§5)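 U-2OS at 5000/well were incubated overnight, then given medium with compound or DMSO plus propidium iodide and CellEvent Caspase-3/7 Green. Cells were imaged hourly for 48 h by live-cell imaging. Phase confluence gave growth; red and green object confluence gave PI-positive cells and caspase-3/7 activity.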

U2OS [7] = assay: Effect on oxidative phosphorylation in human U2OS cells at 30 uM incubated for 24 hrs by pathway over-representation analysis; assay type: functional, cell-based; in short: as §1
U2OS [8] = assay: Effect on mitochondrial membrane potential in human U2OS cells at 10 uM incubated for 24 hrs by TRME staining based analysis; assay type: functional, cell-based
In short: (§6)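 U-2OS (5 × 10³/well) were treated 24 h, then given 20 μM FCCP or 0.5% DMSO controls for 10 min. Cells were stained 30 min at 37 °C with 1 μM TMRE plus Hoechst-33342 in complete DMEM, washed, and imaged live in 0.2% BSA/PBS at 10× (TMRE ex/em 549/575 nm).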

U2OS [9] = assay: Induction of integrated stress response in human U2OS cells assessed as increase ATF4 mRNA level at 30 uM incubated for 24 hrs by RT-qPCR analysis; assay type: functional, cell-based
In short: (§7)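 U-2OS at 1 × 10⁵/well in 6-well plates were grown 24 h to ~80% confluence, then treated 24 h versus DMSO. Total RNA (DNase-treated) was reverse-transcribed and ATF4 measured by SYBR Green qPCR. Expression was calculated by ΔΔCt against GAPDH, with DMSO set to 100%. Mean ± SD, n = 3.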

U2OS [10] = assay: Effect on glycolysis in human U2OS cells assessed as increase in ECAR level at highest concentration measured after 24 hrs by Seahorse analysis; assay type: functional, cell-based; in short: as §4
U2OS [11] = assay: Effect on mitochondrial respiration in human U2OS cells assessed as suppression of OCR level at 10 to 30 uM measured after 24 hrs by Seahorse analysis; assay type: functional, cell-based; settings: dose 10-30 µM; in short: as §4
U2OS [12] = assay: Induction of integrated stress response in human U2OS cells assessed as increase ATF4 level at 30 uM incubated for 24 hrs by Western blot analysis; assay type: functional, cell-based
In short: (§8)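 U-2OS grown to 80% confluence in 6-well plates were treated 24 h at 37 °C versus DMSO. ATF4 was detected by immunoblotting, with vinculin as reference protein.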

U2OS [13] = assay: Effect on mitochondrial respiration in human U2OS cells assessed as suppression of OCR level at 10 to 30 uM of acute treatment by Seahorse analysis; assay type: functional, cell-based; settings: dose 10-30 µM; in short: as §4
U2OS [14] = assay: Induction of oxidative stress in human U2OS cells assessed as increase in mitochondrial superoxide level at 2 uM incubated for 1 hr by MitoSox Red staining based analysis; assay type: functional, cell-based; in short: as §2
HEK-293T = assay: Upregulation of HIF1 level in HEK293T cells transfected with HIF1/luc at 2 uM incubated for 24 hrs by Renilla luciferase base assay; assay type: functional, cell-based; settings: Homo sapiens
In short: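 HEK293T were co-transfected (Lipofectamine 2000) with a PGK1-HRE-driven destabilized firefly luciferase reporter and constitutive TK-Renilla. Cells were seeded at 2.5 × 10⁴/well, then treated 24 h the next day, with 100 μM CoCl₂ and 10 μM ML228 as controls. Dual-Glo readout: firefly was normalized to Renilla and expressed as fold induction over DMSO.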

U2OS [15] = assay: Effect on mitochondrial membrane potential in human U2OS cells at 2 uM incubated for 24 hrs by TRME staining based analysis; assay type: functional, cell-based; in short: as §6
U2OS [16] = assay: Effect on glycolysis in human U2OS cells assessed as increase in ECAR level at 2 to 10 uM of acute treatment by Seahorse analysis; assay type: functional, cell-based; settings: dose 2-10 µM; in short: as §4
U2OS [17] = assay: Induction of mitochondrial fragmentation in human U2OS cells assessed as puncta-like staining at 2 uM incubated for 20 hrs by Mito Tracker Deep Red dye based CPA assay; assay type: functional, cell-based; in short: as §3
U2OS [18] = assay: Inhibition of cell confluence in human U2OS cells at 2 uM measured after 48 hrs by PI/caspase-3/7 Green dye based analysis; assay type: functional; in short: as §5
U2OS [19] = assay: Effect on mitochondrial dysfunction in human U2OS cells at 2 uM incubated for 24 hrs by pathway over-representation analysis; assay type: functional, cell-based; in short: as §1
U2OS [20] = assay: Effect on mitochondrial respiration in human U2OS cells assessed as suppression of OCR level at 10 uM measured after 24 hrs by Seahorse analysis relative to control; assay type: functional; in short: as §4
U2OS [21] = assay: Effect on oxidative phosphorylation in human U2OS cells at 2 uM incubated for 24 hrs by pathway over-representation analysis; assay type: functional, cell-based; in short: as §1
U2OS [22] = assay: Induction of integrated stress response in human U2OS cells assessed as increase ATF4 level at 2 uM incubated for 24 hrs by Western blot analysis; assay type: functional, cell-based; in short: as §8
U2OS [23] = assay: Induction of integrated stress response in human U2OS cells assessed as increase ATF4 mRNA level at 2 uM incubated for 24 hrs by RT-qPCR analysis; assay type: functional, cell-based; in short: as §7
U2OS [24] = assay: Effect on mitochondrial respiration in human U2OS cells assessed as suppression of OCR level at 2 to 10 uM of acute treatment by Seahorse analysis; assay type: functional, cell-based; settings: dose 2-10 µM; in short: as §4
U2OS [25] = assay: Effect on mitochondrial respiration in human U2OS cells assessed as suppression of OCR level measured after 24 hrs by Seahorse analysis; assay type: functional, cell-based; in short: as §4
U2OS [26] = assay: Inhibition of cell confluence in human U2OS cells at 10 uM measured after 48 hrs by PI/caspase-3/7 Green dye based analysis; assay type: functional; in short: as §5
U2OS [27] = assay: Induction of mitochondrial network fragmentation in human U2OS cells at 2 uM incubated for 24 hrs by CellLight Mitochondria-GFP assay; assay type: functional, cell-based
In short: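 U-2OS were transduced with CellLight Mitochondria-GFP BacMam 2.0 one day before treatment. 3000 cells/well were seeded in chamber slides. After compound addition, live cells were imaged by confocal microscopy (488/555 nm) continuously over 24 h at 37 °C, 5% CO₂.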

U2OS [28] = assay: Effect on HIF1 signaling in human U2OS cells at 2 uM incubated for 24 hrs by pathway over-representation analysis; assay type: functional, cell-based; in short: as §1
U2OS [29] = assay: Induction of integrated stress response in human U2OS cells assessed as increase ATF4 level at 50 uM incubated for 24 hrs by Western blot analysis; assay type: functional, cell-based; in short: as §8

Question: Which Activity (U2OS [1]) does the source give for `COc1cc(OC)c2c(c1Cl)OC1(CCC3(CC1C)OCCc1c3c3cc(C)ccc3n1Cc1ccccc1)C2=O` (stereo unspecified) here?
Answer: Its Activity is “inactive”.

Question: What about the Activity (U2OS [2]) of the same molecule?
Answer: The Activity was “Active”.

Question: What about the Activity (U2OS [3]) of the same molecule?
Answer: The Activity was “Active”.

Question: What about the Activity (U2OS [4]) of the same molecule?
Answer: Its Activity is “inactive”.

Question: What about the Activity (U2OS [5]) of the same molecule?
Answer: The Activity was “Active”.

Question: What about the inhibition (U2OS [6]) of the same molecule?
Answer: Its inhibition is “inactive”.

Question: And the Activity (U2OS [7])?
Answer: Its Activity is “Active”.

Question: What about the Activity (U2OS [8]) of the same molecule?
Answer: The Activity was “inactive”.

Question: And the Activity (U2OS [9])?
Answer: Its Activity is “Active”.

Question: What about the Activity (U2OS [10]) of the same molecule?
Answer: The Activity was “Active”.

Question: What about the Activity (U2OS [11]) of the same molecule?
Answer: Its Activity is “Active”.

Question: What about the Activity (U2OS [12]) of the same molecule?
Answer: The Activity was “Active”.

Question: And the Activity (U2OS [13])?
Answer: The Activity was “inactive”.

Question: Which Activity (U2OS [14]) does the source give for `CCOC(=O)CCNc1cc(N2CCc3ccccc3CC2)nc(-c2ccccn2)n1` here?
Answer: The Activity was “Active”.

Question: And the Activity (HEK-293T)?
Answer: The Activity was “Active”.

Question: And the Activity (U2OS [15])?
Answer: The Activity was “inactive”.

Question: And the Activity (U2OS [16])?
Answer: Its Activity is “inactive”.

Question: And the Activity (U2OS [17])?
Answer: The Activity was “Active”.

Question: And the inhibition (U2OS [18])?
Answer: The inhibition was “inactive”.

Question: What about the Activity (U2OS [19]) of the same molecule?
Answer: Its Activity is “Active”.

Question: And the Activity (U2OS [20])?
Answer: Its Activity is ~100%.

Question: And the Activity (U2OS [21])?
Answer: The Activity was “Active”.

Question: What about the Activity (U2OS [22]) of the same molecule?
Answer: Its Activity is “Active”.

Question: And the Activity (U2OS [23])?
Answer: Its Activity is “Active”.

Question: And the Activity (U2OS [24])?
Answer: The Activity was “inactive”.

Question: And the Activity (U2OS [25])?
Answer: Its Activity is “Dose-Dependent Effect”.

Question: And the Activity (U2OS [10])?
Answer: Its Activity is “Active”.

Question: What about the inhibition (U2OS [26]) of the same molecule?
Answer: The inhibition was “Active”.

Question: And the Activity (U2OS [27])?
Answer: Its Activity is “Active”.

Question: What about the Activity (U2OS [28]) of the same molecule?
Answer: The Activity was “inactive”.

Question: With `CC(=O)N(O)CCCCCNC(=O)CCC(=O)N(O)CCCCCNC(=O)CCC(=O)N(O)CCCCCN` as the molecule, how does the Activity (U2OS [29]) read?
Answer: Its Activity is “inactive”.
